Experimental data reported in ChEMBL document CHEMBL1649414, “Synthesis and antiprotozoal activity of N-alkoxy analogues of the trypanocidal lead compound 4,4'-bis(imidazolinylamino)diphenylamine with improved human blood-brain barrier permeability” (J Med Chem, 2011).
Active and inactive are the calls of the source. No cut-off for these calls is given here.

Key:
[1] = Selectivity index, ratio of IC50 for rat L6 cells to IC50 for chloroquine and pyrimethamine-resistant erythrocytic stages of Plasmodium falciparum K1; type: toxicity, cell-based; conditions: L6 cells versus Plasmodium falciparum K1 erythrocytic stages, read-out: Ratio IC50
How it was run: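 Selectivity index = IC50 (rat L-6 myoblasts, Alamar blue assay)/IC50 (P. falciparum K1 erythrocytic stages, [3H]hypoxanthine incorporation assay).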

[2] = test system: Trypanosoma brucei rhodesiense; test: Antitrypanosomal activity against Trypanosoma brucei rhodesiense STIB900 infected in NMRI mouse assessed as host survival after 60 days at 20 mg/kg, ip qd for 4 days administered after 3 to 6 days postinfection; type: functional, organism-based; set-up: dose 20 mg/kg
How it was run: (§1)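 Female NMRI mice infected ip with 2 10^4 bloodstream STIB900 forms; groups of four dosed ip (4 × 20 mg/kg) or orally (4 × 50 mg/kg) on days 3–6 post-infection; untreated infected controls. Tail-blood parasitemia followed to day 60; surviving aparasitemic mice at day 60 counted cured; mean survival and relapse days recorded.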

Trypanosoma cruzi = test: Antiprotozoal activity against trypomastigote forms of Trypanosoma cruzi Tulahuen C2C4 expressing LacZ by colorimetric CPRG assay
[3] = Selectivity index, ratio of IC50 for rat L6 cells to IC50 for Trypanosoma brucei rhodesiense STIB900; type: toxicity, cell-based; conditions: L6 cells versus Trypanosoma brucei rhodesiense STIB900, read-out: Ratio IC50
How it was run: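 Selectivity index = IC50 (rat L-6 myoblasts)/IC50 (T. b. rhodesiense STIB900 bloodstream forms). Both IC50 values were determined by Alamar blue assay.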

[4] = test system: Trypanosoma brucei rhodesiense; test: Antiprotozoal activity against bloodstream forms of Trypanosoma brucei rhodesiense STIB900 by alamar blue assay; type: functional, organism-based
How it was run: (§2)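 Alamar blue read-out; IC50 determined against bloodstream-form STIB900 trypanosomes, axenically grown L. donovani MHOM/ET/67/L82 amastigotes, or rat skeletal myoblast L-6 cells (cytotoxicity).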

[5] = test system: Trypanosoma brucei rhodesiense; test: Antitrypanosomal activity against Trypanosoma brucei rhodesiense STIB900 infected in NMRI mouse assessed as host survival after 60 days at 50 mg/kg, po qd for 4 days administered after 3 to 6 days postinfection; type: functional, organism-based; set-up: dose 50 mg/kg; how it was run: as §1
L6 = test: Cytotoxicity against rat L6 cells; type: cell-based; how it was run: as §2
[6] = test system: Trypanosoma brucei rhodesiense; test: Antitrypanosomal activity against Trypanosoma brucei rhodesiense STIB900 infected in NMRI mouse assessed as day of host death after 60 days at 50 mg/kg, po qd for 4 days administered after 3 to 6 days postinfection; type: functional
How it was run: (§3)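 Female NMRI mice infected ip with 2 104 bloodstream forms of T. b. rhodesiense STIB900. Groups of four mice were treated ip (4 × 20 mg/kg) or po (4 × 50 mg/kg) on four consecutive days, days 3–6 postinfection. Untreated infected controls were included. Tail blood parasitemia was monitored to day 60. Day of death was recorded (cured mice counted as >60) to give mean survival days.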

Leishmania donovani = test: Antiprotozoal activity against amastigotes of Leishmania donovani MHOM/ET/67/L82 by alamar blue assay; type: functional, organism-based; how it was run: as §2
[7] = test system: Trypanosoma brucei rhodesiense; test: Antitrypanosomal activity against Trypanosoma brucei rhodesiense STIB900 infected in NMRI mouse assessed as day of host death after 60 days at 20 mg/kg, ip qd for 4 days administered after 3 to 6 days postinfection; type: functional; conditions: route intraperitoneal; how it was run: as §3
Plasmodium falciparum = test: Antiprotozoal activity against chloroquine and pyrimethamine-resistant erythrocytic stages of Plasmodium falciparum K1 by [3H]hypoxanthine incorporation assay; type: functional, organism-based
How it was run: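 P. falciparum K1 (chloroquine- and pyrimethamine-resistant) erythrocytic stages; IC50 determined by [3H]hypoxanthine incorporation assay.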

Structure (SMILES) | selectivity ratio [1] | Activity [2] | IC50 (Trypanosoma cruzi) [µM] | selectivity ratio [3] | IC50 [4] [µM] | Activity [5] | IC50 (L6) [µM] | Activity [6] [days] | IC50 (Leishmania donovani) [µM] | Activity [7] [days] | IC50 (Plasmodium falciparum) [µM]
ON1CCN=C1Nc1ccc(Nc2ccc(NC3=NCCN3O)cc2)cc1 | 1670 | inactive | > 204 | 236 | 0.37 | inactive | 92 | 7 | 58 | 25.3 | 0.055
c1ccc(CON2CCN=C2Nc2ccc(Nc3ccc(NC4=NCCN4OCc4ccccc4)cc3)cc2)cc1 | 56 | inactive | 6.6 | 34.7 | 0.32 | inactive | 11 | 7 | 104 | 7 | 0.2
c1cc(Nc2ccc(NC3=NCCN3)cc2)ccc1NC1=NCCN1 | 24100 | Active |  | 3070 |  | inactive |  | 7.75 |  | >60 | 0.009
c1cc(Nc2ccc(NC3=NCCS3)cc2)ccc1NC1=NCCS1 | 21 |  | 30 | 4.7 | 11.1 |  | 52 |  | 120 |  | 2.43
CON1CCN=C1Nc1ccc(Nc2ccc(NC3=NCCN3OC)cc2)cc1 | 120 | inactive | 136 | 65.6 | 0.83 | inactive | 54 | 7 | 39 | 7 | 0.45
CCON(CCNC(=S)Nc1ccc(Nc2ccc(NC(=S)NCCN(OCC)S(=O)(=O)c3ccccc3[N+](=O)[O-])cc2)cc1)S(=O)(=O)c1ccccc1[N+](=O)[O-] | 35 |  | > 104 |  | 14.9 |  | 67 |  | 14 |  | 1.94
CCON1CCN=C1Nc1ccc(Nc2ccc(NC3=NCCN3OCC)cc2)cc1 | 68 | inactive | 87 | 55 | 0.73 | inactive | 40 | 7 | 62 | 7 | 0.59
c1cc(Nc2ccc(NC3=NCCN3OC3CCCCO3)cc2)ccc1NC1=NCCN1OC1CCCCO1 (stereo not given) | 26 | inactive | 24 | 17 | 1.18 | inactive | 20 | 7 | 41 | 7 | 0.75
CON(CCN1C(=O)c2ccccc2C1=O)C(=S)Nc1ccc(Nc2ccc(NC(=S)N(CCN3C(=O)c4ccccc4C3=O)OC)cc2)cc1 |  |  | > 124 |  | 73.8 |  | > 124 |  | 69 |  | 2.64
O=C1c2ccccc2C(=O)N1CCN(OCc1ccccc1)C(=S)Nc1ccc(Nc2ccc(NC(=S)N(CCN3C(=O)c4ccccc4C3=O)OCc3ccccc3)cc2)cc1 |  |  | > 100 |  | 86.7 |  | > 102 |  | 36 |  | 1.36
CON(CCNC(=S)Nc1ccc(Nc2ccc(NC(=S)NCCN(OC)S(=O)(=O)c3ccccc3[N+](=O)[O-])cc2)cc1)S(=O)(=O)c1ccccc1[N+](=O)[O-] |  |  | > 108 |  | 61.3 |  | > 107 |  | 68 |  | 1.81
